Values after ≈ are worked out from the molar mass of the structure shown.
Tested on: Streptococcus pyogenes
Assay: Minimum inhibitory concentration against aerobic organism Streptococcus pyogenes strain 3124
Type: functional
Settings: Streptococcus pyogenes; read-out: MIC
Summary of the method: (§1)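 Agar-dilution MIC in µg/mL against aerobic bacterial strains on tryptocase soy agar, with inoculum applied as spots. Most series used 10^5 cfu per spot, and a later series used 10^4 cfu per spot. In some tables, footnoted strains were instead tested on Mueller-Hinton or nutrient agar. β-Lactamase-producing strains are flagged.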

| MIC | SMILES |
| --- | --- |
| < 0.39 µg/mL | C[n+]1ccccc1NC(C(=O)NC1C(=O)N2C1SC(C)(C)[C@@H]2C(=O)[O-])c1ccccc1 (some centres undefined) |

Tested on: Morganella morganii
Assay: Minimum inhibitory concentration against aerobic organism Morganella morganii strain 2833
Type: functional
Settings: Morganella morganii; read-out: MIC
Summary of the method: as §1

| MIC | SMILES |
| --- | --- |
| > 128 µg/mL | Cn1nnnc1SCC1=C(C(=O)[O-])N2C(=O)[C@@H](Nc3cc[n+](COCc4ccccc4)cc3)[C@H]2SC1 |
| > 128 µg/mL | CC(=O)OCC1=C(C(=O)[O-])N2C(=O)[C@@H](Nc3cc[n+](COCC(Cl)(Cl)Cl)cc3)[C@H]2SC1 |

Tested on: Enterobacter cloacae
Assay: Minimum inhibitory concentration against aerobic organism Enterobacter cloacae strain 2646
Type: functional
Settings: Enterobacter cloacae; read-out: MIC
Summary of the method: as §1

| MIC | SMILES |
| --- | --- |
| 16 µg/mL (≈ 30.4 µM) | Cn1nnnc1SCC1=C(C(=O)[O-])N2C(=O)[C@@H](Nc3cc[n+](COCc4ccccc4)cc3)[C@H]2SC1 |
| 0.125 µg/mL (≈ 0.245 µM) | CC(=O)OCC1=C(C(=O)[O-])N2C(=O)[C@@H](Nc3cc[n+](COCC(Cl)(Cl)Cl)cc3)[C@H]2SC1 |
| > 100 µg/mL | C[n+]1ccccc1NC(C(=O)NC1C(=O)N2C1SC(C)(C)[C@@H]2C(=O)[O-])c1ccccc1 (some centres undefined) |

Tested on: Klebsiella pneumoniae
Assay: Minimum inhibitory concentration against aerobic organism Klebsiella pneumoniae strain 2882
Type: functional
Settings: Klebsiella pneumoniae; read-out: MIC
Summary of the method: as §1

| MIC | SMILES |
| --- | --- |
| 2 µg/mL (≈ 3.81 µM) | Cn1nnnc1SCC1=C(C(=O)[O-])N2C(=O)[C@@H](Nc3cc[n+](COCc4ccccc4)cc3)[C@H]2SC1 |
| < 0.06 µg/mL | CC(=O)OCC1=C(C(=O)[O-])N2C(=O)[C@@H](Nc3cc[n+](COCC(Cl)(Cl)Cl)cc3)[C@H]2SC1 |
| > 100 µg/mL | C[n+]1ccccc1NC(C(=O)NC1C(=O)N2C1SC(C)(C)[C@@H]2C(=O)[O-])c1ccccc1 (some centres undefined) |

Tested on: Proteus mirabilis
Assay: Minimum inhibitory concentration against aerobic organism Proteus mirabilis strain 2830
Type: functional
Settings: Proteus mirabilis; read-out: MIC
Summary of the method: as §1

| MIC | SMILES |
| --- | --- |
| > 128 µg/mL | Cn1nnnc1SCC1=C(C(=O)[O-])N2C(=O)[C@@H](Nc3cc[n+](COCc4ccccc4)cc3)[C@H]2SC1 |
| > 128 µg/mL | CC(=O)OCC1=C(C(=O)[O-])N2C(=O)[C@@H](Nc3cc[n+](COCC(Cl)(Cl)Cl)cc3)[C@H]2SC1 |

Tested on: Proteus vulgaris
Assay: Minimum inhibitory concentration against aerobic organism Proteus vulgaris strain 2829
Type: functional
Settings: Proteus vulgaris; read-out: MIC
Summary of the method: as §1

| MIC | SMILES |
| --- | --- |
| 128 µg/mL (≈ 244 µM) | Cn1nnnc1SCC1=C(C(=O)[O-])N2C(=O)[C@@H](Nc3cc[n+](COCc4ccccc4)cc3)[C@H]2SC1 |
| 32 µg/mL (≈ 62.6 µM) | CC(=O)OCC1=C(C(=O)[O-])N2C(=O)[C@@H](Nc3cc[n+](COCC(Cl)(Cl)Cl)cc3)[C@H]2SC1 |

Tested on: Klebsiella aerogenes
Assay: Minimum inhibitory concentration against aerobic organism Enterobacter aerogenes strain 2906
Type: functional
Settings: Klebsiella aerogenes; read-out: MIC
Summary of the method: as §1

| MIC | SMILES |
| --- | --- |
| 128 µg/mL (≈ 244 µM) | Cn1nnnc1SCC1=C(C(=O)[O-])N2C(=O)[C@@H](Nc3cc[n+](COCc4ccccc4)cc3)[C@H]2SC1 |
| 32 µg/mL (≈ 62.6 µM) | CC(=O)OCC1=C(C(=O)[O-])N2C(=O)[C@@H](Nc3cc[n+](COCC(Cl)(Cl)Cl)cc3)[C@H]2SC1 |

Tested on: Pseudomonas aeruginosa
Assay: Minimum inhibitory concentration against aerobic organism Pseudomonas aeruginosa strain 2835
Type: functional
Settings: not given
Summary of the method: as §1

| MIC | SMILES |
| --- | --- |
| > 128 µg/mL | Cn1nnnc1SCC1=C(C(=O)[O-])N2C(=O)[C@@H](Nc3cc[n+](COCc4ccccc4)cc3)[C@H]2SC1 |
| > 128 µg/mL | CC(=O)OCC1=C(C(=O)[O-])N2C(=O)[C@@H](Nc3cc[n+](COCC(Cl)(Cl)Cl)cc3)[C@H]2SC1 |

Tested on: Shigella
Assay: Minimum inhibitory concentration against aerobic organism Shigella species strain 2880
Type: functional
Settings: Shigella; read-out: MIC
Summary of the method: as §1

| MIC | SMILES |
| --- | --- |
| 1 µg/mL (≈ 1.9 µM) | Cn1nnnc1SCC1=C(C(=O)[O-])N2C(=O)[C@@H](Nc3cc[n+](COCc4ccccc4)cc3)[C@H]2SC1 |
| < 0.06 µg/mL | CC(=O)OCC1=C(C(=O)[O-])N2C(=O)[C@@H](Nc3cc[n+](COCC(Cl)(Cl)Cl)cc3)[C@H]2SC1 |
| 25 µg/mL (≈ 56.8 µM) | C[n+]1ccccc1NC(C(=O)NC1C(=O)N2C1SC(C)(C)[C@@H]2C(=O)[O-])c1ccccc1 (some centres undefined) |

Tested on: not listed separately
Assay: Minimum inhibitory concentration against aerobic organism Salmonella schottmuelleri strain 2837
Type: functional
Settings: Salmonella; read-out: MIC
Summary of the method: as §1

| MIC | SMILES |
| --- | --- |
| 1 µg/mL (≈ 1.9 µM) | Cn1nnnc1SCC1=C(C(=O)[O-])N2C(=O)[C@@H](Nc3cc[n+](COCc4ccccc4)cc3)[C@H]2SC1 |
| < 0.06 µg/mL | CC(=O)OCC1=C(C(=O)[O-])N2C(=O)[C@@H](Nc3cc[n+](COCC(Cl)(Cl)Cl)cc3)[C@H]2SC1 |
| 12.5 µg/mL (≈ 28.4 µM) | C[n+]1ccccc1NC(C(=O)NC1C(=O)N2C1SC(C)(C)[C@@H]2C(=O)[O-])c1ccccc1 (some centres undefined) |

Tested on: Escherichia coli
Assay: MIC against aerobic organism Escherichia coli strain 2891
Type: functional
Settings: Escherichia coli; read-out: MIC
Summary of the method: as §1

| MIC | SMILES |
| --- | --- |
| 1 µg/mL (≈ 1.9 µM) | Cn1nnnc1SCC1=C(C(=O)[O-])N2C(=O)[C@@H](Nc3cc[n+](COCc4ccccc4)cc3)[C@H]2SC1 |
| < 0.06 µg/mL | CC(=O)OCC1=C(C(=O)[O-])N2C(=O)[C@@H](Nc3cc[n+](COCC(Cl)(Cl)Cl)cc3)[C@H]2SC1 |
| > 100 µg/mL | C[n+]1ccccc1NC(C(=O)NC1C(=O)N2C1SC(C)(C)[C@@H]2C(=O)[O-])c1ccccc1 (some centres undefined) |

Tested on: Enterococcus faecalis
Assay: Minimum inhibitory concentration against aerobic organism Streptococcus faecalis strain 2864
Type: functional
Settings: not given
Summary of the method: as §1

| MIC | SMILES |
| --- | --- |
| > 128 µg/mL | Cn1nnnc1SCC1=C(C(=O)[O-])N2C(=O)[C@@H](Nc3cc[n+](COCc4ccccc4)cc3)[C@H]2SC1 |
| 128 µg/mL (≈ 251 µM) | CC(=O)OCC1=C(C(=O)[O-])N2C(=O)[C@@H](Nc3cc[n+](COCC(Cl)(Cl)Cl)cc3)[C@H]2SC1 |
| 12.5 µg/mL (≈ 28.4 µM) | C[n+]1ccccc1NC(C(=O)NC1C(=O)N2C1SC(C)(C)[C@@H]2C(=O)[O-])c1ccccc1 (some centres undefined) |

Tested on: Serratia marcescens
Assay: Minimum inhibitory concentration against aerobic organism Serratia marcescens strain 2852
Type: functional
Settings: Serratia marcescens; read-out: MIC
Summary of the method: as §1

| MIC | SMILES |
| --- | --- |
| > 128 µg/mL | Cn1nnnc1SCC1=C(C(=O)[O-])N2C(=O)[C@@H](Nc3cc[n+](COCc4ccccc4)cc3)[C@H]2SC1 |
| > 128 µg/mL | CC(=O)OCC1=C(C(=O)[O-])N2C(=O)[C@@H](Nc3cc[n+](COCC(Cl)(Cl)Cl)cc3)[C@H]2SC1 |

Tested on: Staphylococcus aureus
Assay: Minimum inhibitory concentration against aerobic organism Staphylococcus aureus strain 2868
Type: functional
Settings: Staphylococcus aureus; read-out: MIC
Summary of the method: as §1

| MIC | SMILES |
| --- | --- |
| 16 µg/mL (≈ 30.4 µM) | Cn1nnnc1SCC1=C(C(=O)[O-])N2C(=O)[C@@H](Nc3cc[n+](COCc4ccccc4)cc3)[C@H]2SC1 |
| 8 µg/mL (≈ 15.7 µM) | CC(=O)OCC1=C(C(=O)[O-])N2C(=O)[C@@H](Nc3cc[n+](COCC(Cl)(Cl)Cl)cc3)[C@H]2SC1 |
| 3.12 µg/mL (≈ 7.08 µM) | C[n+]1ccccc1NC(C(=O)NC1C(=O)N2C1SC(C)(C)[C@@H]2C(=O)[O-])c1ccccc1 (some centres undefined) |
